Active and inactive are the calls of the source. No cut-off for these calls is given here.
Assays:
[1] = target: T1, Tyrosine-protein kinase JAK2 (Homo sapiens, UniProt O60674); experiment: Inhibition of JAK2 (unknown origin) using biotinylated TYK2 peptide as substrate after 60 mins
Target sequence in this assay (O60674 whole entry, the tested form may be a part): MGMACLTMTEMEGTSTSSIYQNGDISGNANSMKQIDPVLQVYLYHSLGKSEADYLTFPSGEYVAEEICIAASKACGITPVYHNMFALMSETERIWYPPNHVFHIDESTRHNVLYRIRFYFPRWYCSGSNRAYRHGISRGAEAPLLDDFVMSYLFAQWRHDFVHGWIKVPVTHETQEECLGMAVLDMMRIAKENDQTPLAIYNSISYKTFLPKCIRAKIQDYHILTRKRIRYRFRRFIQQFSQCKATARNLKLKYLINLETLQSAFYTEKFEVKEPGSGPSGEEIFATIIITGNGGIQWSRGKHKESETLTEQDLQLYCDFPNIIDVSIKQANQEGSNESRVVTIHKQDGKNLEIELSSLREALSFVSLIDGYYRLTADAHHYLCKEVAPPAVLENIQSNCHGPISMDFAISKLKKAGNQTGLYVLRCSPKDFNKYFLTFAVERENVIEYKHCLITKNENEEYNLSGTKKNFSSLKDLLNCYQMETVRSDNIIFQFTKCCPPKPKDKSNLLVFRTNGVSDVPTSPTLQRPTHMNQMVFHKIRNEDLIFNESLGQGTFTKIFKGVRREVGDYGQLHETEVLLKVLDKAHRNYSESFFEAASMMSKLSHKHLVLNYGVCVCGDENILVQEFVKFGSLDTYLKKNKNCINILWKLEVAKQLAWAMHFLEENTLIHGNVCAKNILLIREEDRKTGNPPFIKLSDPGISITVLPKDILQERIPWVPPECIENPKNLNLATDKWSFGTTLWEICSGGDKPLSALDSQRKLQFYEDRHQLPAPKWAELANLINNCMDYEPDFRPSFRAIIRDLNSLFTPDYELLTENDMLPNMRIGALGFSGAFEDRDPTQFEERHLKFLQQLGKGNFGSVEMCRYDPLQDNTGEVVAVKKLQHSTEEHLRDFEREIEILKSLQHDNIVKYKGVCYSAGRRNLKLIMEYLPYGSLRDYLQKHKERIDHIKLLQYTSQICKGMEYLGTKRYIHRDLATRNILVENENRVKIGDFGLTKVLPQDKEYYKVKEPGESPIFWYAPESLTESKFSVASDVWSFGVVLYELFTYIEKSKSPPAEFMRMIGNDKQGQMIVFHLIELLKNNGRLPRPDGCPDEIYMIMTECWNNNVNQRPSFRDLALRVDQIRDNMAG

[2] = Growth inhibition of mouse BA/F3 cells transfected with JAK3 TEL domain after 24 hrs by Alamar Blue assay; format: functional, cell-based; conditions: BaF3, 24 h, read-out: GI50
SET-2 = experiment: Growth inhibition of human SET2 harboring JAK2 V617F mutant after 24 hrs by Alamar Blue assay; format: functional; conditions: SET-2, 24 h
[3] = Growth inhibition of human UKE1 cells harboring JAK2 V617F mutant after 2 days by [3H]-thymidine incorporation assay; format: functional
[4] = target: T2, Tyrosine-protein kinase JAK3 (Homo sapiens, UniProt P52333); experiment: Inhibition of JAK3 (unknown origin) using biotinylated poly-EY peptide as substrate after 60 mins by HTRF assay
T2 sequence (P52333 whole entry): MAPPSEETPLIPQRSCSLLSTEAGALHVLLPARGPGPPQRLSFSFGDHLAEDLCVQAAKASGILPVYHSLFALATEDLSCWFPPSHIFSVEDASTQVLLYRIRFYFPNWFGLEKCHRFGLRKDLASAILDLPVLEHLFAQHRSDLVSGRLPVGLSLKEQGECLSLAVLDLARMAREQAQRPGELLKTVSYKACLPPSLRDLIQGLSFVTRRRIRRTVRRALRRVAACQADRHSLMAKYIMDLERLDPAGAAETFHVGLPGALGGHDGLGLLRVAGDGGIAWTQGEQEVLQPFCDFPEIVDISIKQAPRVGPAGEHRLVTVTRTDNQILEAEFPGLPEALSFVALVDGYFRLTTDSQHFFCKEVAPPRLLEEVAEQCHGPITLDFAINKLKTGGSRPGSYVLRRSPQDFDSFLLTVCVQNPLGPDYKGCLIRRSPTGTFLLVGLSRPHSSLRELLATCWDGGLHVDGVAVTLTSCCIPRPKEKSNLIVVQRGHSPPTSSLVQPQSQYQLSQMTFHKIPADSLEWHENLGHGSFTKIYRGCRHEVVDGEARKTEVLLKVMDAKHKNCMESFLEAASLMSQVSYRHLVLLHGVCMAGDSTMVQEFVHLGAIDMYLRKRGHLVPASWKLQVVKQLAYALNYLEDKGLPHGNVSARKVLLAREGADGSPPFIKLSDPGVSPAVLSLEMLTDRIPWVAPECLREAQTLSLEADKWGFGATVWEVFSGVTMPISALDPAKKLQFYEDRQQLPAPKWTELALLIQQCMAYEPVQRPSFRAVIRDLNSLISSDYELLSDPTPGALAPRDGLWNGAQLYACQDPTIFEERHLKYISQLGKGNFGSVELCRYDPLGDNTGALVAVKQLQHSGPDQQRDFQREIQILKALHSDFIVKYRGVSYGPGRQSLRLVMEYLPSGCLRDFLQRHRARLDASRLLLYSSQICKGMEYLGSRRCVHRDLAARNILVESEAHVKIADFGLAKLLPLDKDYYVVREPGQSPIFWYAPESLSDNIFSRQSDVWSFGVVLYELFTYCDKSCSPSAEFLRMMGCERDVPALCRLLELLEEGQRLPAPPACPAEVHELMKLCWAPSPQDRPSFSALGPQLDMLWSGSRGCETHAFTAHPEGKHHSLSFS

[5] = Growth inhibition of mouse BA/F3 cells transfected with JAK2 TEL domain after 24 hrs by Alamar Blue assay; format: functional; conditions: BaF3, 24 h
Homo sapiens = organism: Homo sapiens; experiment: Selectivity ratio of IC50 for JAK3 (unknown origin) to IC50 for JAK2 (unknown origin)
How it was run: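 Jak2 and Jak3 enzyme IC50s determined at 5 mM ATP; the ratio is the Jak3 IC50 divided by the Jak2 IC50.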

Hepatocyte = experiment: Metabolic stability in human hepatocytes measured per 10^6 cells; format: ADME, cell-based
[6] = Total plasma concentration in nude mouse allografted with mouse Ba/F3 cells expressing JAK2 TEL domain at 10 mg/kg, po qd measured at 8 hrs; format: ADME, organism-based, BaF3; set-up: dose 10 mg/kg, route oral
How it was run: (§1)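 Female nude mice implanted intravenously with Ba/F3 TEL-JAK2 cells on day 0 and dosed orally on day 10. Total plasma drug concentration was measured at the stated times post-dose, averaged over n = 3 per dose and time point.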

[7] = target: T1, Tyrosine-protein kinase JAK2; experiment: Competitive inhibition of JAK2 (unknown origin)
Target sequence in this assay (O60674 whole entry, the tested form may be a part): as the sequence (O60674 whole entry, the tested form may be a part) above

[8] = Volume of distribution at steady state in Han Wistar rat at 10 mg/kg, po and 3 mg/kg, iv; format: ADME, organism-based; conditions: in vivo, read-out: Vdss
[9] = Volume of distribution at steady state in CD1 mouse at 10 mg/kg, po and 3 mg/kg, iv; format: ADME, organism-based; conditions: in vivo, read-out: Vdss
How it was run: (§2)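 Single-dose PK: female CD-1 mice and male Han Wistar rats, 10 mg/kg po in 0.1% HPMC and 3 mg/kg iv in DMA/PEG/saline 40/40/20.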

[10] = Total plasma concentration in nude mouse allografted with mouse Ba/F3 cells expressing JAK2 TEL domain at 5 mg/kg, po qd measured at 6 hrs; format: ADME, organism-based, BaF3; set-up: dose 5 mg/kg, route oral; how it was run: as §1
[11] = Total plasma concentration in nude mouse allografted with mouse Ba/F3 cells expressing JAK2 TEL domain at 10 mg/kg, po qd measured at 2 hrs; format: ADME, organism-based, BaF3; set-up: dose 10 mg/kg, route oral; how it was run: as §1
[12] = AUC in CD1 mouse at 10 mg/kg, po and 3 mg/kg, iv; format: ADME, organism-based; conditions: plasma; how it was run: as §2
[13] = Oral bioavailability in CD1 mouse at 10 mg/kg; format: ADME, organism-based; conditions: in vivo
How it was run: (§3)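 Oral bioavailability in female CD-1 mice and male Han Wistar rats: 10 mg/kg po (0.1% HPMC) versus 3 mg/kg iv (DMA/PEG/saline 40/40/20). %F = (AUCpo × DoseIV)/(AUCIV × Dosepo) × 100.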

[14] = Oral bioavailability in Han Wistar rat at 10 mg/kg; format: ADME, organism-based; conditions: in vivo; how it was run: as §3
[15] = target: T2, Tyrosine-protein kinase JAK3; experiment: Inhibition of JAK3 TEL domain (unknown origin) transfected in mouse Ba/F3 cells; format: cell-based, BaF3
[16] = Total plasma concentration in nude mouse allografted with mouse Ba/F3 cells expressing JAK2 TEL domain at 5 mg/kg, po qd measured at 8 hrs; format: ADME, organism-based, BaF3; set-up: dose 5 mg/kg, route oral; how it was run: as §1
Mus musculus [17] = experiment: In vivo inhibition of JAK2 TEL domain (unknown origin) transfected in mouse Ba/F3 cells allografted in nude mouse assessed as inhibition of STAT5 phosphorylation at 5 mg/kg, po qd after 6 hrs; format: functional, organism-based; set-up: dose 5 mg/kg; conditions: BaF3
How it was run: (§4)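 Female nude mice implanted intravenously with Ba/F3 TEL-JAK2 cells on day 0 and given a single oral dose on day 10. pStat5 was measured at the stated times post-dose. % inhibition was scaled between vehicle and a control inhibitor as maximum and minimum, with n = 3 per dose and time point, reported as mean ±SD.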

[18] = Clearance in beagle dog at 5 mg/kg, po and […] mg/kg, iv; format: ADME, organism-based, Canis lupus familiaris; conditions: in vivo, 2.5 mg/kg
[19] = Volume of distribution at steady state in beagle dog at 5 mg/kg, po and 2.5 mg/kg, iv; format: ADME, organism-based, Canis lupus familiaris; conditions: in vivo, read-out: Vdss
How it was run: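 Male Beagle dogs. Oral 5 mg/kg in 0.1% HPMC; intravenous 2.5 mg/kg in HP-β-CD.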

[20] = Total plasma concentration in nude mouse allografted with mouse Ba/F3 cells expressing JAK2 TEL domain at 10 mg/kg, po qd measured at 6 hrs; format: ADME, organism-based, BaF3; set-up: dose 10 mg/kg, route oral; how it was run: as §1
Mus musculus [21] = experiment: In vivo inhibition of JAK2 TEL domain (unknown origin) transfected in mouse Ba/F3 cells allografted in nude mouse assessed as inhibition of STAT5 phosphorylation at 10 mg/kg, po qd measured at 8 hrs relative to vehicle-treated control; format: functional; conditions: BaF3, 8 h; how it was run: as §4
[22] = Clearance in CD1 mouse at 10 mg/kg, po and 3 mg/kg, iv; format: ADME, organism-based; conditions: in vivo; how it was run: as §2
Mus musculus [23] = experiment: In vivo inhibition of JAK2 TEL domain (unknown origin) transfected in mouse Ba/F3 cells allografted in nude mouse assessed as inhibition of STAT5 phosphorylation at 5 mg/kg, po qd measured at 8 hrs relative to vehicle-treated control; format: functional; conditions: BaF3, 8 h; how it was run: as §4
[24] = Clearance in Han Wistar rat at 10 mg/kg, po and 3 mg/kg, iv; format: ADME, organism-based; conditions: in vivo; how it was run: as §2
[25] = target: T1, Tyrosine-protein kinase JAK2; experiment: Inhibition of JAK2 TEL domain (unknown origin) transfected in mouse Ba/F3 cells; format: cell-based; conditions: baf3
Target sequence in this assay (O60674 whole entry, looked up, the tested form may be a part): as the sequence (O60674 whole entry, the tested form may be a part) above

[26] = Fraction unbound in nude mouse plasma allografted with mouse Ba/F3 cells expressing JAK2 TEL domain at 5 to 10 mg/kg, po qd after 6 hrs; format: ADME, organism-based, BaF3; set-up: dose 5-10 mg/kg, route oral
Mus musculus [27] = experiment: In vivo inhibition of JAK2 TEL domain (unknown origin) transfected in mouse Ba/F3 cells allografted in nude mouse assessed as inhibition of STAT5 phosphorylation at 10 mg/kg, po qd after 6 hrs relative to vehicle-treated control; format: functional; conditions: BaF3, 6 h; how it was run: as §4
[28] = AUC in Han Wistar rat at 10 mg/kg, po and 3 mg/kg, iv; format: ADME, organism-based; conditions: plasma; how it was run: as §2
[29] = Total plasma concentration in nude mouse allografted with mouse Ba/F3 cells expressing JAK2 TEL domain at 5 mg/kg, po qd measured at 2 hrs; format: ADME, organism-based, BaF3; set-up: dose 5 mg/kg, route oral; how it was run: as §1

Work on `Cc1cc(Nc2nc(O[C@@H](C)c3ncc(F)cc3F)c(F)c(N3CCOCC3)n2)n[nH]1` yielded an IC50 [1] of 4 nM, a GI50 [2] of 430 nM and a GI50 (SET-2) of 18 nM. For the same molecule, the GI50 [3] was 30 nM, the IC50 [4] was 45 nM and the GI50 [5] was 10 nM.
For `Cc1cc(Nc2nc(O[C@@H](C)c3ccc(F)cn3)c(F)c(N3CCOCC3)n2)n[nH]1`, the IC50 [1] was 4 nM, the GI50 [2] was 240 nM and the IC50 [4] was 87 nM. For the same molecule, the GI50 [5] was 16 nM.
With `Cc1cc(Nc2cc(N3CCOCC3)nc(N[C@@H](C)c3ncc(F)cn3)n2)n[nH]1` the Ratio IC50 (Homo sapiens) was > 10.
With `Cc1cc(Nc2nc(N[C@@H](C)c3ccc(F)cn3)c(F)c(N3CCS(=O)(=O)CC3)n2)n[nH]1` the IC50 [1] was 3 nM, the GI50 [2] was 270 nM and the IC50 [4] was 4 nM.
With `Cc1cnc(Nc2nc(N[C@@H](C)c3ncc(F)cn3)nc(N3CCOCC3)c2F)s1` the IC50 [1] was 25 nM, the GI50 [2] was 4900 nM and the IC50 [4] was > 30000 nM. For the same molecule, the GI50 [5] was 30 nM.
In the case of `Cc1cc(Nc2nc(N[C@@H](C)c3ncc(F)cn3)c(F)c(N3CCOCC3)n2)[nH]n1`, the IC50 [1] is reported as 3 nM and the IC50 [4] is reported as 229 nM.
With `Cc1cc(Nc2nc(N[C@@H](C)c3ncc(F)cc3F)c(F)c(N3CCOCC3)n2)n[nH]1` the IC50 [1] was 3 nM, the Stability (Hepatocyte) was 5.2 µL/min/1e6 cells and the concentration at 8 h [6] was 123 ng/mL. The Ki [7] was 1.41 nM, the Vd [8] was 3.1 L/kg and the Vd [9] was 2.9 L/kg. It also gave a concentration at 6 h [10] of 98 ng/mL, a concentration at 2 h [11] of 376 ng/mL and a GI50 [2] of 300 nM. It also gave an AUC [12] of 13.3 µM·h, a bioavailability [13] of 64% and a bioavailability [14] of 51%. For the same molecule, the IC50 [15] was 370 nM, the concentration at 8 h [16] was 55 ng/mL and the inhibition (Mus musculus [17]) was “Active”. It also gave a clearance [18] of 14 mL/min/kg, a Vd [19] of 2.5 L/kg and a concentration at 6 h [20] of 248 ng/mL. For the same molecule, the GI50 (SET-2) was 14 nM, the inhibition in vivo at 10 mg/kg (Mus musculus [21]) was 70% and the GI50 [3] was 22 nM. The clearance [22] was 18 mL/min/kg, the inhibition in vivo at 5 mg/kg (Mus musculus [23]) was 50% and the IC50 [4] was 8 nM. The clearance [24] was 12 mL/min/kg, the IC50 [25] was 7 nM and the fraction unbound at 6 h [26] was 0.06. The GI50 [5] was 8 nM, the inhibition in vivo at 10 mg/kg (Mus musculus [27]) was > 80% and the AUC [28] was 17.7 µM·h. It also gave a concentration at 2 h [29] of 228 ng/mL.
`Cc1cc(Nc2nc(N[C@@H](C)c3ncc(F)cn3)cc(N3CCOCC3)n2)n[nH]1` showed an IC50 [1] of 5 nM, an IC50 [4] of 95 nM and a GI50 [5] of 58 nM.
With `Cc1cc(Nc2nc(N[C@@H](C)c3ccc(F)cn3)c(Cl)c(N3CCOCC3)n2)[nH]n1` the IC50 [1] was 6 nM and the IC50 [4] was 262 nM.
